# MC4R antag cAMP: antagonists of human melanocortin 4 receptor (MC4R); AID 540295; inhibition, % at 6.5 µM; 0.48% of 360,000 active; MC4R-expressing cells, MTII-stimulated cAMP, LANCE TR-FRET;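 active = inhibition above its plate's cutoff, the mean of tested wells on that plate plus 3 SD, cut at about 29% in these data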
#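 Assay system: human MC4R-expressing U2OS cells; reagent: Melanotan II stimulation of cells; dosing: 6.5 µM single dose; timing: compound 30 min, challenge 1 h, detection 1 h; signal: TR-FRET cAMP assay; replicates: one well per compound, no replicates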
# PG9 binder: small molecules binding HIV-1 gp120 antibody PG9 | TR-FRET gp120-PG9 antibody binding | inhibition, % at 6.7 µM | 0.43% of 360,000 active; in the data active = inhibition above about 8.5%
# NR2E3 ag-1: activates human photoreceptor nuclear receptor NR2E3 | 0.12% of 320,000 active | Q9Y5X4 | AID 2300 | inhibition of corepressor binding, % at 4.78 µM | GST-NR2E3/biotin-RetCOR TR-FRET, 1536-well;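 active = percent inhibition above the cutoff of mean plus 3 SD of all tested compounds, set per screening campaign, cut at about 20% in these data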
#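 system = GST-tagged NR2E3 plus biotinylated RetCOR corepressor | input = 1.35 nM GST-NR2E3 | also added = 7 nM biotin-RetCOR | schedule = 5 h incubation at 4 °C | measured by = TR-FRET with europium anti-GST and streptavidin-D2, 340 nm excitation | read-out = percent loss of FRET ratio relative to control wells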
# Rev-erbA mod: Rev-erb alpha (human) modulation | P20393 | Rev-erbα–FITC-DNA binding, fluorescence polarization, 90 min | activity, % at 10 µM | 0.79% of 370,000 active;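 active = activity above about 14%, limit read from the data; passing the limit was not always enough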
# Target sequence (P20393 whole entry, looked up): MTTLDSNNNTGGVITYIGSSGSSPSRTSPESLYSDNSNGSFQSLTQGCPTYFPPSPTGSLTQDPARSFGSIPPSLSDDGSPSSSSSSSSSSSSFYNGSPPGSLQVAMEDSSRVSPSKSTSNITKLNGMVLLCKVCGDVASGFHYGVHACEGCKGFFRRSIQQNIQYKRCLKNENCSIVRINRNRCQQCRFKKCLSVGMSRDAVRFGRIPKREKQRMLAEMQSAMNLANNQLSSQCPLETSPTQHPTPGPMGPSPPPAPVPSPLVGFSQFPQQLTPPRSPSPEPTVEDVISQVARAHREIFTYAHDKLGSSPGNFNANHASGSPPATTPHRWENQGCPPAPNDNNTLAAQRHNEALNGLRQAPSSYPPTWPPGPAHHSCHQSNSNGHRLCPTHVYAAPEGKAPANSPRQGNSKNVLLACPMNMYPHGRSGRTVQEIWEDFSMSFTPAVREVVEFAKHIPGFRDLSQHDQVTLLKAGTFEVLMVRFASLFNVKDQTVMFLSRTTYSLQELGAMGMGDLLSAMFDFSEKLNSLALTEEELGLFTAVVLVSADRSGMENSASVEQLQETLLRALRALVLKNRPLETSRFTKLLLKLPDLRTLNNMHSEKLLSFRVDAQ
# MC4R barr agon: activates human MC4R beta-arrestin recruitment. U2OS MC4R beta-arrestin complementation, luminescence; percent of melanotan II response, DMSO zero. activation, % at 8.9 µM. 0.98% of 360,000 active. P32245;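 active = activation above a per-plate cutoff, the mean activation of sample wells on that plate plus 3 SD, cut at about 8% in these data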
# NR2E3 ag-2: agonists of human NR2E3 nuclear receptor; Q9Y5X4; CHO-S Gal4-NCOR/VP16-NR2E3 two-hybrid, luciferase; inhibition of corepressor binding, % at 3.98 µM; 0.35% of 360,000 active; AID 602229;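 active = inhibition above the mean of all tested compounds plus 3 SD, cut at about 70% in these data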;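 also: higher means lower luciferase signal from less NR2E3 corepressor binding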
# U2OS cAMP counter: counter-screen for MC4R antagonists: nonselective cAMP signaling inhibitors; shares compounds with MC4R antag cAMP; inhibition, % at 6.5 µM; 26% of 1,600 active; parental U2OS, forskolin cAMP, LANCE TR-FRET; AID 602193;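 active = mean inhibition over triplicates above the low-control well mean plus 3 SD, set per campaign, cut at about 13% in these data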;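 also: signal is single emission at 671 nm which falls as cellular cAMP rises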
# MC4R cAMP antag: human MC4R cAMP antagonism confirmation | AID 602195 | MC4R-expressing cells, MTII-stimulated cAMP, TR-FRET | shares compounds with MC4R antag cAMP | 27% of 1,600 active | inhibition, % at 6.5 µM; in the data active = inhibition above about 29%
# Numbers stand for hits; n = inactive; x = not tested or not shown. Most compounds without a hit are left out; they make up all but 2.7% or so of the library.
SMILES,MC4R antag cAMP,PG9 binder,NR2E3 ag-1,Rev-erbA mod,MC4R barr agon,NR2E3 ag-2,U2OS cAMP counter,MC4R cAMP antag
O=C(Nc1ccccc1F)c1nc[nH]c1C(=O)NCc1ccccc1,n,n,x,n,n,n,x,x
CC(C)Cc1nc2oc3c(Cl)ncnc3c2c2c1CCC2,60,n,n,n,n,n,n,43
CC(=O)Oc1c(C(C)C)cc(N(C(C)=O)c2ccccc2)cc1C(C)C,32.9,n,n,n,n,n,n,n
CCOC(=O)c1c(-c2cccs2)csc1NC(C)=O,n,n,n,n,n,n,x,x
CN(C)CCCN(C(=O)c1ccc(S(=O)(=O)N2CCc3ccccc32)cc1)c1nc2ccc(F)cc2s1,n,n,n,n,n,n,x,x
Cc1cccc(-n2c(O)c(C=Nc3cc(O)ccc3C)c3ccccc3c2=O)n1,31.2,n,n,n,n,n,n,n
CC(=O)Nc1ccc(NC(=O)C(C)OC(=O)CCC2CCCCC2)cc1 (centres undefined),n,n,n,n,n,n,x,x
O=C(CN(Cc1ccc2c(c1)OCO2)C(=O)CNC(=O)c1ccco1)NC1CCCCC1,n,n,n,n,n,n,x,x
CC(C)(O)c1[nH]c2cc(F)ccc2c1C(C)(C)O,n,n,n,n,n,n,x,x
C/C(=N\NC(=O)c1ccccc1Cl)c1ccccn1,29.3,n,n,n,n,n,29.3,n
COc1cccc(/C=C/C(=O)OCC(=O)c2c[nH]c3ccccc23)c1OC,n,n,n,n,n,n,x,x
NC(Cc1ccc(C(F)(F)F)cc1)c1csc(Nc2nncc3ccccc23)n1 (centres undefined),35.3,n,x,n,n,n,21.3,n
COc1ccc(C(=O)Nc2ccc(C)c(S(=O)(=O)N3CCCCCC3)c2)cc1,n,n,n,n,n,n,x,x
Cc1cc(-c2nnc(-c3ccccc3)c(-c3ccccc3)n2)c(C)o1,n,n,n,n,n,n,x,x
COc1ccccc1N(Cc1ccccc1)S(=O)(=O)c1cccc(C(=O)Nc2ccccn2)c1,n,n,n,n,n,n,x,x
CCC1=NN2C(=N)/C(=C\c3cccn3-c3ccc(C)cc3C)C(=O)N=C2S1,43.7,n,n,n,n,n,n,n
Cc1ccsc1C1C(C#N)=C(N)Oc2n[nH]c(C)c21 (centres undefined),29,n,n,n,n,n,n,n
CCn1c(COc2cccc(C)c2)nnc1SCC(=O)CC(=O)Nc1ccccc1OC,n,n,n,n,n,n,x,x
CC(C)(C)c1ccc(C(=O)Nc2sc3c(c2C(=O)O)CCC3)cc1,30.4,n,n,n,n,n,n,n
Cn1c(C2CCCCC2)nc2c1c(=O)[nH]c(=O)n2Cc1ccccc1,33.8,n,n,n,n,n,n,n
Cc1cccc(C(=O)Nc2nnc(S(=O)(=O)N3CCC(C)CC3)s2)c1,50.0,n,n,n,n,n,n,n
CS(=O)(=O)/C(C#N)=C/c1cccn1S(=O)(=O)c1ccccc1,n,n,n,n,n,n,x,x
Cc1ccc(S(=O)(=O)NCC(=O)NCC(=O)OCC(=O)NC(=O)NC(C)(C)C)cc1C,n,n,n,n,n,n,x,x
O=C(CCS(=O)(=O)c1ccc(F)cc1)Nc1nnc(-c2ccco2)o1,n,n,n,n,n,n,x,x
COc1ccc(-n2nnnc2S(=O)(=O)CC(=O)N2CCCCC2)cc1,39,n,n,n,n,n,n,51
SMILES,MC4R antag cAMP,PG9 binder,NR2E3 ag-1,Rev-erbA mod,MC4R barr agon,NR2E3 ag-2,U2OS cAMP counter,MC4R cAMP antag
COCCN(CC(=O)NC1CCCCC1)C(=O)/C=C/C(=O)c1ccc(OC)cc1O,41.1,n,x,n,n,n,n,n
O=C(N/N=C/c1cc2ccccc2nc1Cl)[C@H]1C[C@@H]1c1ccccc1,n,n,n,n,n,n,x,x
CC(=O)Nc1nc(C2CC2)cc(-c2ccccc2)c1C#N,35,n,n,n,n,n,n,n
C/C(=N\NC(=O)c1cccc2ccccc12)c1ccccn1,n,n,x,n,n,n,x,x
O=c1c2ccccc2nc(SCc2ccc([N+](=O)[O-])cc2)n1-c1ccc(Cl)cc1,n,n,n,n,n,n,x,x
COc1ccc(-c2c3c(nc4sc5c(Cl)nc(C)nc5c24)CCC3)cc1,41,x,n,x,n,n,41,64
Cc1c(C(=O)N2CCN(c3ccccc3)CC2)sc2ncnc(N3CCC(C)CC3)c12,x,x,n,x,x,x,x,x
CC(C)(C)OC(=O)N1CCC(NC(=O)c2nc[nH]c2C(=O)NCC(=O)OCc2ccccc2)CC1,34.4,n,n,n,n,n,n,n
C=CCn1c(Sc2ncc([N+](=O)[O-])s2)n[nH]c1=O,42.9,n,n,n,n,n,29.9,31.3
CCCc1cc(=O)oc2c(CN3CCN(C)CC3)c(O)c(Cl)cc12,n,n,n,n,n,n,x,x
O=C(COC(=O)CNC(=O)c1cccc([N+](=O)[O-])c1)Nc1nc2ccccc2s1,31.1,n,n,n,n,n,n,n
COc1ccccc1CNC(=O)C(C)Sc1ccsc1[N+](=O)[O-] (centres undefined),29.9,n,n,n,n,n,n,n
O=C(CSc1nc2ccccc2nc1N1CCOCC1)NCc1ccc(Cl)cc1Cl,x,x,x,n,x,x,x,x
Cc1cc2nnc(SCC(=O)N3CCCCCC3)n2c(N)n1,29,n,n,n,n,n,n,n
Cc1cccn2c(CN3CCSCC3)c(C(=O)N3CCOCC3)nc12,29.3,n,n,n,n,n,n,n
O=C(Oc1ccc(C(=S)N2CCOCC2)cc1)c1ccc([N+](=O)[O-])cc1,34,n,n,n,n,n,n,n
Cc1cc(/C=C2/NC(=O)N(Cc3ccccc3F)C2=O)c(C)n1C,34.9,n,n,n,n,n,n,n
Cc1coc2cc3oc(=O)c(CC(=O)N(C)CC(=O)O)c(C)c3cc12,29.3,n,n,n,n,n,18.5,n
Cc1ccccc1N1C(=O)c2cccc([N+](=O)[O-])c2C1=O,32.0,n,x,n,n,n,14.4,n
NC(=O)c1nsc(C(=O)N(CC(=O)NC2CCCCC2)c2ccc(Cl)cc2)c1N,n,n,n,n,n,n,x,x
CC(C)(C)C(=O)COC(=O)c1ccc2c(c1)C(=O)N(Cc1ccco1)C2=O,37,n,n,n,n,n,n,n

# Source: PubChem
